The results in this text go back to ChEMBL document CHEMBL1148220, “Antineoplastic agents. 529. Isolation and structure of nootkastatins 1 and 2 from the Alaskan yellow cedar Chamaecyparis nootkatensis” (2004).

In brackets after ≈: the same amount, converted by molar mass. Activity calls are given as the source filed them. The rule behind the calls is not given here.

For one assay, the system named is Candida albicans. In words: Antimicrobial activity against Candida albicans ATCC 90028 at 64 ug/mL after 48 hrs by broth microdilution assay. Type of assay: functional, organism-based.
The subject of another assay is P388. In words: Cytotoxicity against mouse P388 cells. The format is functional. The settings on record: read-out: ED50 (the source's name).
The next assay concerns BXPC-3. The assay is described as follows: Cytotoxicity against human BxPC3 cells after 48 hrs by SRB assay. Type of assay: functional. The settings on record: BXPC-3, 48 h.
Assay [1] concerns Stenotrophomonas maltophilia. The assay is described as follows: Antimicrobial activity against Stenotrophomonas maltophilia ATCC 13637 at 64 ug/mL after 24 hrs by broth microdilution assay. The format is functional, organism-based.
The next assay deals with MCF7. The assay is described as follows: Cytotoxicity against human MCF7 cells after 48 hrs by SRB assay. The format is functional. Conditions: MCF7, 48 h.
The subject of a further assay is SF-268. The assay is described as follows: Cytotoxicity against human SF268 cells after 48 hrs by SRB assay. The format is functional. Conditions: SF-268, 48 h.
The next assay relates to Neisseria gonorrhoeae. In words: Antimicrobial activity against Neisseria gonorrhoeae ATCC 49226 at 64 ug/mL after 24 hrs by broth microdilution assay. Type of assay: functional. Conditions: ATCC 49226, 24 h.
A further assay has as its system Enterococcus faecalis. In words: Antimicrobial activity against Enterococcus faecalis ATCC 29212 after 24 hrs by broth microdilution assay. Type of assay: functional. The settings on record: ATCC 29212, 24 h. Put shortly: (§1)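 Bacterial MICs were determined by NCCLS broth microdilution. Compounds were dissolved in a small volume of sterile DMSO and diluted in the appropriate medium just before testing. MIC was the lowest concentration giving no visible growth (optically clear). Assays were repeated on separate days.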

In another assay the test system is NCI-H460. The assay is described as follows: Cytotoxicity against human NCI-H460 cells after 48 hrs by SRB assay. The format is functional. Conditions: NCI-H460, 48 h.
The next assay deals with Cryptococcus neoformans. The assay is described as follows: Antimicrobial activity against Cryptococcus neoformans ATCC 90122 after 24 hrs by broth microdilution assay. Type of assay: functional. Conditions: ATCC 90112, 24 h, in the assay text read “ATCC 90112” for “ATCC 90122”. Put shortly: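 Yeasts were tested by NCCLS broth microdilution. Compounds were dissolved in a small volume of sterile DMSO and diluted in the appropriate medium immediately before testing. MIC was the lowest concentration inhibiting all visible growth (optically clear). Assays were repeated on separate days.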

Another assay has as its system Escherichia coli. The assay is described as follows: Antimicrobial activity against Escherichia coli ATCC 25922 at 64 ug/mL after 24 hrs by broth microdilution assay. Type of assay: functional, organism-based.
A further assay has as its system Enterobacter cloacae. In words: Antimicrobial activity against Enterobacter cloacae ATCC 13047 at 64 ug/mL after 24 hrs by broth microdilution assay. Type of assay: functional, organism-based.
A further assay relates to DU-145. The assay is described as follows: Cytotoxicity against human DU145 cells after 48 hrs by SRB assay. The format is functional. Conditions: DU-145, 48 h.
Another assay has as its system Streptococcus pneumoniae. In words: Antimicrobial activity against Streptococcus pneumoniae ATCC 6303 after 24 hrs by broth microdilution assay. The format is functional. Conditions: ATCC 6303, 24 h. Put shortly: as §1
A further assay has as its system KM-20L2. In words: Cytotoxicity against human KM20L2 cells after 48 hrs by SRB assay. The format is functional. Conditions: KM-20L2, 48 h.
In a further assay the test system is Staphylococcus aureus. In words: Antimicrobial activity against Staphylococcus aureus ATCC 29213 after 24 hrs by broth microdilution assay. The format is functional. The settings on record: ATCC 29213, 24 h. Summed up: as §1
Another assay deals with Micrococcus luteus. In words: Antimicrobial activity against Micrococcus luteus Presque Isle 456 after 24 hrs by broth microdilution assay. Type of assay: functional. Summed up:
as §1

`CC(C)c1c(O)ccc2c1C=C[C@H]1C(C)(C)CCC[C@]21C`: the outcome (in the assay with Candida albicans; in assay [1]; in the assay with Escherichia coli; in the assay with Enterobacter cloacae) was inactive. The EC50 with P388 was 3.7 µg/mL (≈ 13 µM). In addition, the GI50 in the assay with BXPC-3, in the assay on MCF7, in the assay on SF-268, in the assay with NCI-H460, in the assay with DU-145 and with KM-20L2 was more than 10 µg/mL in each case. Besides, the MIC came to 8 µg/mL (≈ 28.1 µM) in the assay with Neisseria gonorrhoeae; 16 µg/mL (≈ 56.3 µM) against Enterococcus faecalis; 16 µg/mL (≈ 56.3 µM) in the assay with Cryptococcus neoformans; 32 µg/mL (≈ 113 µM) with Streptococcus pneumoniae; 16 µg/mL (≈ 56.3 µM) against Staphylococcus aureus; 4 µg/mL (≈ 14.1 µM) against Micrococcus luteus.
